pKd: −log10 of the molar value. Activity calls are given as the source filed them. No cut-off for these calls is given here.
Key:
[1] = test system: C2C12; test: Binding affinity to r(CUG)800 RNA (unknown origin) expressed in mouse C2C12 cells assessed as increase in nucleocytoplasmic transport of mRNA at 12.5 to 50 uM measured after 20 to 24 hrs by luciferase reporter gene assay; type: cell-based
Summary of the method: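 Run in C2C12 cells expressing a luciferase-encoding mRNA carrying 800 CUG repeats in the 3′ UTR. Nucleocytoplasmic export is read as luciferase turnover of a pro-luminescent substrate. Compounds tested at 50, 25 and 12.5 µM.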

[2] = test system: HeLa; test: Binding affinity to r(CUG)960 RNA (unknown origin) expressed in human HeLa cells co-expressing cTNT mini-gene assessed as reduction in deregulated cTNT exon5 alternative splicing at 100 uM measured after 20 to 24 hrs by RT-PCR analysis; type: cell-based
[3] = Binding affinity to biotinylated-r(CUG)12 RNA (unknown origin) assessed as disruption of r(CUG)12/His6-tagged MBNL1 complex at 50 uM incubated for 15 mins by TR-FRET assay
Summary of the method: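 TR-FRET disruption of a preformed r(CUG)12–MBNL1 complex, method as described previously; each compound screened at a single 50 µM concentration.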

[4] = Cytotoxicity against human HeLa cells expressing DM1 assessed as reduction in cell viability at 100 uM measured after 24 hrs by WST-1 assay; type: toxicity, cell-based
[5] = test system: C2C12; test: Effect on luciferase expression in mouse C2C12 cells at 12.5 to 50 uM measured after 20 to 24 hrs by luminescence assay; type: functional, cell-based
Summary of the method: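 Counterscreen in the same C2C12 luciferase line without CUG repeats, used to flag compounds that enhance luciferase translation non-specifically. Compounds tested at 50, 25 and 12.5 µM.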

[6] = test system: HeLa; test: Increase in DMPK transcript level in human HeLa cells co-expressing DM1/DMPK and cTNT mini-gene at 100 uM measured after 20 to 24 hrs by RT-qPCR method; type: functional, cell-based
[7] = test system: HeLa; test: Binding affinity to r(CUG)960 RNA (unknown origin) expressed in human HeLa cells co-expressing cTNT mini-gene assessed as reduction in deregulated cTNT exon5 alternative splicing at 10 uM measured after 20 to 24 hrs by RT-PCR analysis; type: cell-based
[8] = Binding affinity to AT hairpin DNA (unknown origin) measured after 30 mins by fluorescence analysis
[9] = Binding affinity to r(CUG)2 RNA (unknown origin) measured after 5 mins by fluorescence analysis
[10] = Binding affinity to tRNA (unknown origin) measured after 30 mins by fluorescence analysis
[11] = Binding affinity to r(GC)20 RNA (unknown origin) measured after 5 mins by fluorescence analysis

Row | Activity [3] [%] | pKd [8] | pKd [9] | pKd [10] | pKd [11] | Compound | Activity [1] | Activity [2] | Activity [4] | Activity [5] | Activity [6] | Activity [7]
1 | > 20 |  |  |  |  | O=C(Nc1ccc2[nH]c(-c3ccc(F)cc3)nc2c1)c1ccncc1 | Active | Active | Non-Toxic |  |  | 
2 | > 20 |  |  |  |  | O=C(Nc1ccc2c(c1)C(=O)N(c1ccccc1)C2=O)c1ccco1 | Active |  |  | Active |  | 
3 | > 20 |  |  |  |  | O=C(Nc1ccccn1)c1cccc(OCc2cscn2)c1 | Active | Active | Non-Toxic |  | Active | Active
4 | > 20 |  |  |  |  | Cc1c(C(=O)Nc2ccccn2)sc2nc(-c3ccccc3)cn12 | Active |  |  | Active |  | 
5 | > 20 | < 4.30 | 5.34 | < 4.30 | < 4.52 | O=C(Nc1ccc(NC(=O)c2ccc(F)cc2)nc1)c1ccncc1 | Active | Active | Non-Toxic |  |  | Active
6 | > 20 |  |  |  |  | O=C(Nc1ccc(-c2nc3ccccc3[nH]2)cc1)c1cccnc1 | Active |  |  | Active |  | 
7 | > 20 |  |  |  |  | Nc1ccc(-c2nc3ccc(-c4nc5ccc(N)cc5[nH]4)cc3[nH]2)cc1 |  |  |  |  |  | 

From ChEMBL document CHEMBL3870332, “Development of pharmacophore models for small molecules targeting RNA: Application to the RNA repeat expansion in myotonic dystrophy type 1” (Bioorg Med Chem Lett, 2016)
